Assay results from ChEMBL document CHEMBL4020842, “Discovery of N1-(4-((7-Cyclopentyl-6-(dimethylcarbamoyl)-7 H-pyrrolo[2,3- d]pyrimidin-2-yl)amino)phenyl)- N8-hydroxyoctanediamide as a Novel Inhibitor Targeting Cyclin-dependent Kinase 4/9 (CDK4/9) and Histone Deacetlyase1 (HDAC1) against Malignant Cancer” (J Med Chem, 2018).
Active and inactive are the calls of the source. The rule behind the calls is not given here.

What was measured:
A549 [1] = assay: Induction of apoptosis in human A549 cells after 48 hrs by annexin V-FITC/propidium iodide staining based flow cytometry; format: functional, cell-based
MDA-MB-231 [2] = assay: Downregulation of CDK4 protein expression in human MDA-MB-231 cells after 48 hrs by Western blot method; format: functional, cell-based
In short: (§1)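 Treated cells were lysed and CDK4 and cyclin D1 protein levels were assessed by Western blot.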

[3] = molecular target: CDK2/Cyclin A2 (Homo sapiens) (UniProt P24941+P20248); assay: Inhibition of recombinant human full length C-terminal 6His-tagged CDK2/N-terminal GST-tagged Cyclin-A co-expressed in baculovirus infected sf21 cells at 1 uM relative to control
NCI-H460 [4] = assay: Induction of apoptosis in human NCI-H460 cells assessed as early apoptotic cells at 5 uM after 48 hrs by annexin V-FITC/propidium iodide staining based flow cytometry (reference value: 0.11%); format: functional
CDK4/CDK9 (Homo sapiens) [5] = molecular target: T1, CDK4/CDK9 (Homo sapiens) (UniProt P11802+P50750); assay: Inhibition of CDK4/CDK9 in human T47D cells assessed as reduction in Rb phosphorylation at Ser807/811 residues at 1 uM after 48 hrs by Western blot method; format: cell-based
Hep 3B2 [6] = assay: Downregulation of CDK4 protein expression in human Hep3B cells after 48 hrs by Western blot method; format: functional, cell-based
Hep 3B2 [7] = assay: Cytotoxicity against human Hep3B cells assessed as reduction in cell viability after 72 hrs by CCK8 assay
Histone deacetylase 1 [8] = molecular target: T2, Histone deacetylase 1 (Homo sapiens, UniProt Q13547); assay: Inhibition of HDAC1 (unknown origin)
CDK4/CDK9 (Homo sapiens) [9] = molecular target: T1, CDK4/CDK9 (Homo sapiens); assay: Inhibition of CDK4/CDK9 in human A549 cells assessed as reduction in Rb phosphorylation at Ser807/811 residues at 1 uM after 48 hrs by Western blot method; format: cell-based
A549 [10] = assay: Induction of apoptosis in human A549 cells assessed as live cells at 5 uM after 48 hrs by annexin V-FITC/propidium iodide staining based flow cytometry (reference value: 92.7%); format: functional
NCI-H460 [11] = assay: Downregulation of CDK4 protein expression in human NCI-H460 cells after 48 hrs by Western blot method; format: functional, cell-based; in short: as §1
NCI-H1299 = assay: Cytotoxicity against human NCI-H1299 cells assessed as reduction in cell viability after 72 hrs by CCK8 assay; format: functional, cell-based; details: NCI-H1299, 72 h
Rattus norvegicus = assay: Apparent volume of distribution at steady state in Sprague-Dawley rat at 20 mg/kg, ip administered as single dose by HPLC analysis; format: ADME, organism-based; details: in vivo
A549 [12] = assay: Downregulation of Cyclin-D1 protein expression in human A549 cells after 48 hrs by Western blot method; format: functional, cell-based; in short: as §1
[13] = Half life in Sprague-Dawley rat at 20 mg/kg, po administered as single dose by HPLC analysis; format: ADME, organism-based; details: in vivo
[14] = Half life in Sprague-Dawley rat at 20 mg/kg, ip administered as single dose by HPLC analysis; format: ADME, organism-based; details: in vivo
NCI-H460 [15] = assay: Induction of apoptosis in human NCI-H460 cells assessed as early apoptotic cells at 10 uM after 48 hrs by annexin V-FITC/propidium iodide staining based flow cytometry (reference value: 0.11%); format: functional
Histone deacetylase 1 [16] = molecular target: T2, Histone deacetylase 1; assay: Inhibition of HDAC1 in human NCI-H460 cells assessed as increase in p53 phosphorylation at Ser15 residue at 1 to 5 uM after 48 hrs by Western blot method; format: cell-based
Histone deacetylase 1 [17] = molecular target: T2, Histone deacetylase 1; assay: Potency index, ratio of vorinostat IC50 to compound IC50 for HDAC1 (unknown origin)
[18] = molecular target: Aurora kinase B/Inner centromere protein (Homo sapiens, UniProt Q96GD4); assay: Inhibition of recombinant human full length C-terminal His6-tagged Aurora B//N-terminal GST-tagged INCENP (821-end residues) expressed in baculovirus infected sf21 cells using AKRRRLSSLRA substrate in presence of [gamma33P]ATP after 10 mins by scintillation counting method
Hep 3B2 [19] = assay: Induction of apoptosis in human Hep3B cells assessed as late apoptotic cells at 5 uM after 48 hrs by annexin V-FITC/propidium iodide staining based flow cytometry (reference value: 5.25%); format: functional
T47D = assay: Induction of apoptosis in human T47D cells assessed as necrotic cells at 10 uM after 48 hrs by annexin V-FITC/propidium iodide staining based flow cytometry (reference value: 0.8%); format: functional
MDA-MB-231 [20] = assay: Induction of apoptosis in human MDA-MB-231 cells assessed as early apoptotic cells at 10 uM after 48 hrs by annexin V-FITC/propidium iodide staining based flow cytometry (reference value: 0.4%); format: functional
4T1 [21] = assay: Antitumor activity against mouse Fluc-labeled 4T1 cells implanted in Balb/c mouse assessed as reduction in tumor weight at 90 mg/kg, ip administered daily for 18 days measured after 8 to 25 days; format: functional, organism-based
In short: (§2)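 Luciferase (Fluc) reporter introduced into 4T1 cells by lentiviral transduction. Cells implanted orthotopically into mammary fat pads of female BALB/c mice aged 6–8 weeks. Once tumours averaged 100 mm3, dosing was daily by IP injection. Bioluminescence imaging was done at days 8 and 25 to reflect viable tumour cell number. Tumour weight was recorded at study end.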

NCI-H460 [22] = assay: Induction of apoptosis in human NCI-H460 cells assessed as caspase-3 cleavage after 48 hrs by Western blot method; format: functional, cell-based
In short: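 Cells were treated with or without test agent, alongside a control, for 48h. They were then lysed and analysed by Western blot for Bcl-2 protein and cleaved caspase 3.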

MDA-MB-231 [23] = assay: Cell cycle arrest in human MDA-MB-231 cells assessed as accumulation at G2 phase at 2.5 to 10 uM after 24 hrs by propidium iodide staining based flow cytometry; format: functional
In short: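 Cells were exposed for 24 h to a range of concentrations (625 nM, 2.5 and 10 µM), with DMSO vehicle as control. They were then stained with propidium iodide and analysed by flow cytometry to obtain the percentages of cells in G0/G1, S and G2 phases.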

Histone deacetylase 1 [24] = molecular target: T2, Histone deacetylase 1; assay: Inhibition of HDAC1 in human Hep3B cells assessed as increase in acetylated-histone H3 level at 1 to 5 uM after 48 hrs by Western blot method; format: cell-based
Hep 3B2 [25] = assay: Induction of apoptosis in human Hep3B cells assessed as reduction in Bcl2 protein expression after 48 hrs by Western blot method; format: functional, cell-based
In short: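 Cells were treated with or without compound and control for 48 h, then lysed. Bcl-2 and cleaved caspase 3 were assessed by Western blot.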

[26] = molecular target: Cyclin-dependent kinase 2/cyclin E1 (Homo sapiens) (UniProt P24864+P24941); assay: Inhibition of recombinant human full length C-terminal 6His-tagged CDK2/N-terminal GST-tagged Cyclin-E co-expressed in baculovirus infected sf21 cells at 1 uM using histone H1 substrate in presence of [gamma33P]ATP after 10 mins by scintillation counting method relative to control
Histone deacetylase 1 [27] = molecular target: T2, Histone deacetylase 1; assay: Inhibition of HDAC1 in human MDA-MB-231 cells assessed as increase in acetylated-histone H3 level at 1 to 5 uM after 48 hrs by Western blot method; format: cell-based
4T1 [28] = assay: Antitumor activity against mouse Fluc-labeled 4T1 cells implanted in Balb/c mouse assessed as tumor growth inhibition administered ip daily for 18 days measured after 8 to 25 days by bioluminescence assay; format: functional, organism-based; in short: as §2
HepG2 = assay: Induction of apoptosis in human HepG2 cells assessed as necrotic cells at 5 uM after 48 hrs by annexin V-FITC/propidium iodide staining based flow cytometry (reference value: 2.32%); format: functional

T2 sequence (Q13547 whole entry): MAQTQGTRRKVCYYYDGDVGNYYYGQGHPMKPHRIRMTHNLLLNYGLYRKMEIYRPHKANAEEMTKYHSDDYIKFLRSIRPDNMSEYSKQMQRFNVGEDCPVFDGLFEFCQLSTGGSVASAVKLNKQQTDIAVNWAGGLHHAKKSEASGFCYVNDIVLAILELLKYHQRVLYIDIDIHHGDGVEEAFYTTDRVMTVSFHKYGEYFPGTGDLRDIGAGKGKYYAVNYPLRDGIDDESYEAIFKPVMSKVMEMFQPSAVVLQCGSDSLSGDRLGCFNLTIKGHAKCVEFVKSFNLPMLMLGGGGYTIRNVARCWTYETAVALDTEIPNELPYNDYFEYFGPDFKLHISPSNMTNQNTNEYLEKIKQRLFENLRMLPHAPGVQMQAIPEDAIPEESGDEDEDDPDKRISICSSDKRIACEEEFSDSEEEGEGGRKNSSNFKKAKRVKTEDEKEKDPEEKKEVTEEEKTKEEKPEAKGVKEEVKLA
T1 sequence (P11802 whole entry, looked up): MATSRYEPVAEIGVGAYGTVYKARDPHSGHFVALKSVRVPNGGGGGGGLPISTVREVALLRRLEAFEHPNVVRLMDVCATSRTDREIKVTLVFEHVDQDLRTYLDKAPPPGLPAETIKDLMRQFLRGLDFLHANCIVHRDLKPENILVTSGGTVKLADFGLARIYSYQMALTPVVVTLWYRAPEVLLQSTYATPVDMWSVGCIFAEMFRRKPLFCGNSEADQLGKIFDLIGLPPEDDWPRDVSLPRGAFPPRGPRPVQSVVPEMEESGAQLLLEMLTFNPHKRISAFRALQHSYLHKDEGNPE
T1 sequence (P50750 whole entry, looked up): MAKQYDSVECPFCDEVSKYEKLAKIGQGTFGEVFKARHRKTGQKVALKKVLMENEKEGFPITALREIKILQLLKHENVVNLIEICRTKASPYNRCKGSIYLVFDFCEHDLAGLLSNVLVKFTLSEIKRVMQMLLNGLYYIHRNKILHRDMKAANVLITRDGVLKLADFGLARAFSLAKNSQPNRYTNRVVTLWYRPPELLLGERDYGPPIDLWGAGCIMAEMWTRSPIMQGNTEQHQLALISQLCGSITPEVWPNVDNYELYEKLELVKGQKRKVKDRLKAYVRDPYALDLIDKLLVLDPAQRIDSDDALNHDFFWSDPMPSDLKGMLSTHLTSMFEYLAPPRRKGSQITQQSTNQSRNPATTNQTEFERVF
Chain of Aurora kinase B/Inner centromere protein (Q96GD4 whole entry): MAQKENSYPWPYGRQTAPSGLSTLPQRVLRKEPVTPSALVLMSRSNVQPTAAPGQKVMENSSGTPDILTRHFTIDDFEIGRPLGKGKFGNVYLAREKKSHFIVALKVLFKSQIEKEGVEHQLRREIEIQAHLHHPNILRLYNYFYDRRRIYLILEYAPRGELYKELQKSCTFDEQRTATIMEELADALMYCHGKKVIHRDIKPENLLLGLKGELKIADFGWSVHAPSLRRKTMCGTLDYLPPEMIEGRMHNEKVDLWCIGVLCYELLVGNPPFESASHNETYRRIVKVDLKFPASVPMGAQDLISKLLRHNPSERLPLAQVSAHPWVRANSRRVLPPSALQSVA
Chain of Aurora kinase B/Inner centromere protein (Q9NQS7 whole entry, further chain): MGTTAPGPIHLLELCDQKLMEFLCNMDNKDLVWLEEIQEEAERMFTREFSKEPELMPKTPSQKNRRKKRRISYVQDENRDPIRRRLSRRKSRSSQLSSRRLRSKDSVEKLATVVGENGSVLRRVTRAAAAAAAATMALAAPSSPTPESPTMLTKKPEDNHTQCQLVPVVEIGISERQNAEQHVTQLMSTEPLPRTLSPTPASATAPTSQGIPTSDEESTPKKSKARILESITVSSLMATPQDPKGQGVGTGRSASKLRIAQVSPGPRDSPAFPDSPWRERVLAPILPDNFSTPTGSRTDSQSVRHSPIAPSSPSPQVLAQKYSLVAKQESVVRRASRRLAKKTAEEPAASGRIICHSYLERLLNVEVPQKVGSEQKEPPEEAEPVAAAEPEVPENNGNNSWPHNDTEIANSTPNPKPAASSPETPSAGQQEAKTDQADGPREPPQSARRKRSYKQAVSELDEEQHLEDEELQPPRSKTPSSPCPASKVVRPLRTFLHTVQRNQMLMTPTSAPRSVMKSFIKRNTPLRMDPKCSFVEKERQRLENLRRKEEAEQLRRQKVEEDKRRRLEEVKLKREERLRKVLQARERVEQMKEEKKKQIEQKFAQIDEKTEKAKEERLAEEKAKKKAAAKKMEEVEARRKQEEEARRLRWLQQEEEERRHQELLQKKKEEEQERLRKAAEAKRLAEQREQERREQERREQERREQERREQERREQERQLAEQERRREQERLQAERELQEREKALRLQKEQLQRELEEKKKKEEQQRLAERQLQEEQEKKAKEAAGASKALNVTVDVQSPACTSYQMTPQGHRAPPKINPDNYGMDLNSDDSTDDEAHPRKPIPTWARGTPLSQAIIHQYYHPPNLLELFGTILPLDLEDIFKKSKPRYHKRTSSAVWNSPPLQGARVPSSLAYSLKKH

## CN(C)C(=O)c1cc2cnc(Nc3ccc(NC(=O)CCCCCCC(=O)NO)cc3)nc2n1C1CCCC1
A549 [1]
  Activity: Dose-dependent effect
MDA-MB-231 [2]
  Activity: Dose-dependent effect
[3]
  inhibition: 71%
NCI-H460 [4]
  Activity: 1.82%
CDK4/CDK9 (Homo sapiens) [5]
  inhibition: Active
Hep 3B2 [6]
  Activity: Dose-dependent effect
Hep 3B2 [7]
  IC50: 1240 nM
Histone deacetylase 1 [8]
  IC50: 2.2 nM
CDK4/CDK9 (Homo sapiens) [9]
  inhibition: Active
A549 [10]
  Activity: 80.5%
NCI-H460 [11]
  Activity: Dose-dependent effect
NCI-H1299
  IC50: 1870 nM
Rattus norvegicus
  Vdss(app): 119.94 L/kg
A549 [12]
  Activity: Dose-dependent effect
[13]
  half-life: 14.9 h
[14]
  half-life: 9.65 h
NCI-H460 [15]
  Activity: 3.95%
Histone deacetylase 1 [16]
  inhibition: Active
Histone deacetylase 1 [17]
  Ratio IC50: > 10
[18]
  IC50: 19 nM
Hep 3B2 [19]
  Activity: 10.4%
T47D
  Activity: 2.62%
MDA-MB-231 [20]
  Activity: 5.09%
4T1 [21]
  Activity: Active
NCI-H460 [22]
  Activity: Active
MDA-MB-231 [23]
  Activity: Active
Histone deacetylase 1 [24]
  inhibition: Active
Hep 3B2 [25]
  Activity: Active
[26]
  inhibition: 66%
Histone deacetylase 1 [27]
  inhibition: Active
4T1 [28]
  TGI: Dose-dependent effect
HepG2
  Activity: 6.13%
